Bioassay records deposited in PubChem by Johns Hopkins Ion Channel Center.
KCNK9 inh: inhibitors of human KCNK9 two-pore domain potassium channel; Q9NPC2; HEK293 KCNK9, FluxOR thallium flux fluorescence; stronger effect = lower value; B-score at 10 µM; 310,000 compounds, 1.2% hits; AID 488922;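 active means ratio B-score over 3 SD below the library mean, with starting fluorescence within 5 SD of its mean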;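 further: negative B-score means less thallium flux so channel inhibition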
KCNQ1 inh: human KCNQ1 channel inhibition; CHO-K1 KCNQ1, FluxOR thallium flux fluorescence; stronger effect = higher value; B-score at 10 µM; 310,000 compounds, 1.3% hits; AID 2642;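 active means compounds whose thallium flux B-score, printed positive for inhibition, exceeds three library SD while starting fluorescence stays within three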;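 further: channel opened by potassium depolarization with thallium stimulus after 20 min compound exposure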
Target sequence (P51787 whole entry, looked up): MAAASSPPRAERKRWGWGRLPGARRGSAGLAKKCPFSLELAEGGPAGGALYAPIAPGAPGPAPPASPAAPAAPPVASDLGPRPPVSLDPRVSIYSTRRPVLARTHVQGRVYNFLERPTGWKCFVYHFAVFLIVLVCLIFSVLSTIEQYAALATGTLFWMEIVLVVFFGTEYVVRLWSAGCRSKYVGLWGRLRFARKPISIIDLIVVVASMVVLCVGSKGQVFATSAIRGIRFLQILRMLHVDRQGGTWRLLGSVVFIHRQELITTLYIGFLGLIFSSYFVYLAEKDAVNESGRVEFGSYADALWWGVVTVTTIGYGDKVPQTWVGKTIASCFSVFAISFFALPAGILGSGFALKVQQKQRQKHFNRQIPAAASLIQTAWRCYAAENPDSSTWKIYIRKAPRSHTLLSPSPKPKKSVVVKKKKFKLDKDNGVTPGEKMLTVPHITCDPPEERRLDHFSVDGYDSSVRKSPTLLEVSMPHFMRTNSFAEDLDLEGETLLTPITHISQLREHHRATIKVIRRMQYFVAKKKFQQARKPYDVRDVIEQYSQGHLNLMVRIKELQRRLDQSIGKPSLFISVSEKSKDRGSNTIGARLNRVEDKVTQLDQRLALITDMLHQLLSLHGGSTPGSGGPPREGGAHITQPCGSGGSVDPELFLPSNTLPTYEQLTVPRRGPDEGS
hERG rescue: hERG (human) protection from proarrhythmic block | activation (rescue from dofetilide block), less the hit threshold, % at 10 µM | Q12809 | CHO-hERG, FluxOR thallium flux, dofetilide IC70 present | AID 1511 | 310,000 compounds, 0.51% hits;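 active means activation above the mean of controls blocked by dofetilide plus 5 SD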;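 further: thallium influx through hERG after potassium depolarization seen as dye fluorescence rise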
KCNQ1 pot: human KCNQ1 channel potentiation or activation; AID 2648; CHO-K1 KCNQ1, thallium flux FluxOR fluorescence; stronger effect = higher value; B-score at 10 µM; 310,000 compounds, 0.35% hits; P51787;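 active means fluorescence ratio B-score, a plate-corrected score, at least three library SD, with initial intensity B-score within 5 SD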
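assay system = CHO-K1 cells stably expressing KCNQ1 | medium = assay buffer, equal DMSO in all wells | timing = 37 °C overnight plating, 90-min dark dye load, 20-min compound pretreatment | measured by = kinetic FluxOR thallium fluorescence, 10-s 1-Hz baseline, 110-s post-stimulus read | measure = fluorescence change relative to baseline, converted to B score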
KCNK3 block: human KCNK3 channel inhibition, primary screen. O14649. B-score at 10 µM. 340,000 compounds, 0.84% hits. AID 602410. CHO-KCNK3 thallium flux, FluxOR fluorescence; stronger effect = lower value;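 active means B-score under library mean minus 4 SD, starting fluorescence ratio at most library mean plus 5 SD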;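 further: more negative B-score means stronger inhibition of thallium flux through KCNK3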
Kir21 block: inhibitors of mouse Kir2.1 inward-rectifier potassium channel; P35561; HEK293-Kir2.1, FluxOR thallium flux fluorescence; stronger effect = lower value; B-score at 10 µM; 310,000 compounds, 0.85% hits; AID 1672;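 active means fluorescence ratio B-score at or below minus 3 SD of library scores, with starting-brightness B-score within 2 SD, cut at about -4.2 in these data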;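 further: channel flux triggered by added potassium and thallium sulfate stimulus; B-score of peak minus minimum fluorescence over baseline after thallium stimulus; more negative B-score means stronger Kir2.1 block with less thallium influx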
KCNQ1 inh valid: confirmation of human KCNQ1 potassium channel inhibitors; AID 588353; 1,600 compounds, 93% hits; inhibition, % at 10 µM; KCNQ1 cell line, FluxOR thallium flux fluorescence; shares compounds with KCNQ1 inh;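 active means primary screen active, with duplicate mean exceeding buffer control mean plus 3 SD of buffer wells, cut at about 28% in these data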
CHO Tl flux: counter-screen for KCNQ1 inhibitors: effect in parental CHO cells; shares compounds with KCNQ1 inh; 1,600 compounds, 21% hits; parental CHO-K1, FluxOR thallium flux fluorescence ratio; stronger effect = lower value; zero means no signal rise above baseline; AID 588366; fluorescence ratio (Tl flux) at 10 µM;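 active means mean of duplicate thallium-flux fluorescence ratios in parental host cells more than 5 SD below the buffer control mean, cut at about 0.38 in these data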;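 further: ratio is peak minus minimum fluorescence divided by baseline fluorescence; actives read low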
KCNQ1 ephys val: human KCNQ1 inhibition validated by electrophysiology; shares compounds with KCNQ1 inh; KCNQ1-CHO cells, automated patch clamp current; calls only at 10 µM; 490 compounds, 20% hits;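 active means KCNQ1 current drop exceeding 3 SD of negative control wells, seen in both duplicate runs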;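 further: steady state current during a 2 s step from -80 to +40 mV; negative values mean current inhibition and positive values mean potentiation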
KCNQ2 spec: KCNQ1 inhibitor that also blocks rat KCNQ2 channel | KCNQ2 cells, FluxOR thallium flux fluorescence | inhibition, % at 10 µM | 1,600 compounds, 71% hits | shares compounds with KCNQ1 inh;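 active means mean percent inhibition of the KCNQ2 thallium signal more than 5 SD above the buffer-only control wells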;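 further: KCNQ2 expressed in CHO cells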
KCNQ1-KCNE1 inh: KCNQ1 inhibitor that also blocks human KCNQ1/KCNE1 channel; shares compounds with KCNQ1 inh; 1,600 compounds, 77% hits; KCNQ1/KCNE1 cells, FluxOR thallium flux fluorescence; inhibition, % at 10 µM; AID 652147;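 active means mean percent inhibition of duplicate wells above the buffer-only control mean plus 3 SD of those controls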
KCNK9 inh conf: human KCNK9 inhibitor confirmation. shares compounds with KCNK9 inh. HEK293 KCNK9 cells, FluxOR thallium flux fluorescence. inhibition, % at 10 µM. 4,900 compounds, 43% hits. AID 492992;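 active means thallium signal inhibited by more than 5 SD of the compound-free buffer control wells, on both duplicate plates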
Kir2-1 spec: mouse Kir2.1 off-target activity of KCNK9 modulators. shares compounds with KCNK9 inh. Kir2.1 cells, FluxOR thallium flux fluorescence. inhibition, % at 10 µM. 4,900 compounds, 4% hits. AID 492993;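 active means thallium signal drop more than 5 SD beyond the mean of the no-compound control wells, seen in both duplicate plates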;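 further: signal is fluorescence rise after thallium addition divided by baseline fluorescence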
KCNK9 uninduced: non-induced cell nonspecific activity of KCNK9 modulators; inhibition, % at 10 µM; shares compounds with KCNK9 inh; 4,900 compounds, 40% hits; non-induced KCNK9-HEK293, FluxOR thallium flux;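 active means thallium signal drop beyond 5 SD of the untreated control mean, on both duplicate plates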
KCNK3 inh conf: confirmation of human KCNK3 two-pore domain potassium channel inhibitors. shares compounds with KCNK3 block. CHO-KCNK3 thallium flux, FluxOR fluorescence; 0% buffer, 100% carvedilol maximal block. ratio percent of control, % at 10 µM. 2,400 compounds, 99% hits. AID 651638;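 active means ratio percent of control, averaged over triplicates, above buffer control mean plus 5 SD, cut at about 64% in these data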;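 further: ratio is the fluorescence rise from min to max over baseline after thallium stimulus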
KCNK3 noninduced: counter-screen for KCNK3 inhibitors: effect in non-induced cells | shares compounds with KCNK3 block | non-induced KCNK3 parental cells, FluxOR thallium flux; stronger effect = lower value | thallium flux ratio (lower = more inhibition) at 10 µM | 2,400 compounds, 40% hits;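 active means thallium flux ratio, averaged over three wells, more than 5 SD below the buffer control mean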;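 further: host cells are CHO cells without KCNK3 induction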
Numbers stand for hits; n = inactive; x = no result shown; + = active, no number. Shown are actives, neighbours in structure and some others; about 3.7% of the full set was active somewhere.

SMILES	KCNK9 inh	KCNQ1 inh	hERG rescue	KCNQ1 pot	KCNK3 block	Kir21 block	KCNQ1 inh valid	CHO Tl flux	KCNQ2 spec	KCNQ1-KCNE1 inh	KCNK3 inh conf	KCNK3 noninduced	others
COC(=O)c1ccccc1NC(=O)C1CCN(S(=O)(=O)c2cc(C)ccc2OC)CC1	n	n	n	n	n	n	x	x	x	x	x	x
O=C(Nc1cccc(C(=O)Nc2cccc(Br)c2)c1)c1ccccc1	n	13	n	n	-11.9	n	115.5	n	110.7%	151.0%	118.0	n	KCNQ1 ephys val=n
S=c1[nH]nc(COc2ccccc2)n1/N=C/c1ccc(Cl)cc1	n	n	n	n	n	n	x	x	x	x	x	x
COc1cccc(CC(=O)Nc2nc(-c3cc(OC)ccc3OC)cs2)c1	n	n	n	n	n	n	x	x	x	x	x	x
O=C(Cc1ccc(Br)cc1)OCC(=O)N1CCc2ccccc2C1	n	n	n	n	n	n	x	x	x	x	x	x	KCNK9 inh conf=n;Kir2-1 spec=n;KCNK9 uninduced=n
CCC(C)COC(=O)C(C#N)c1nc2ccccc2nc1N1CCCCC1 (stereo not drawn)	-11	8	n	n	n	n	123	n	102%	116%	117	0.14	KCNQ1 ephys val=n;KCNK9 inh conf=48%;Kir2-1 spec=n;KCNK9 uninduced=45%
CC(C)Cc1nc(N2CCN(C(=O)c3ccco3)CC2)c(C#N)c2c1CCCC2	-16	11	n	n	-10.2	n	116.0	0.318	116.7%	n	66.0	n	KCNK9 inh conf=34.0%;Kir2-1 spec=n;KCNK9 uninduced=28.5%
COc1ccc2[nH]c3c(N4CCc5ccccc5C4)ncnc3c2c1	n	11	n	n	-8.7	n	143	0.25	115%	+	130	0.12
CCOc1ccccc1N1CCN(Cc2ccc(Br)s2)CC1	n	n	n	n	n	n	x	x	x	x	x	x	KCNK9 inh conf=n;Kir2-1 spec=n;KCNK9 uninduced=n
COc1ccc(-c2csc(N(CC(C)C)C(=O)c3ccco3)n2)cc1	n	7	n	n	-9.86	n	107.0	n	80.0%	139.0%	161.7	0.0733	KCNQ1 ephys val=+
CCCNC(=S)N1CCN(c2nc(C)nc3sc4c(c23)CCCC4)CC1	n	8	n	n	-9.54	n	111.5	n	135.3%	169.5%	134.0	0.136	KCNQ1 ephys val=n
COCCn1c(SCC(=O)Nc2ccc3[nH]c(=O)[nH]c3c2)nc2ccccc21	x	x	x	x	n	x	x	x	x	x	x	x
O=C(Nc1ccc(Br)cc1)Nc1ccccc1Cl	-6.65	7	n	n	-8.73	n	34.0	n	n	n	86.0	n
Cc1cc(NC(=O)Nc2cccc(Cl)c2)n(-c2ccccn2)n1	-12.7	14	n	n	-11.3	n	191.5	n	125.0%	+	126.3	n	KCNQ1 ephys val=n;KCNK9 inh conf=54.0%;Kir2-1 spec=n;KCNK9 uninduced=31.5%
Fc1ccc(C2c3[nH]c4ccccc4c3CCN2Cc2cccn2-c2ncccn2)cc1 (stereo not drawn)	-7.81	6	n	n	-14	n	83.5	n	72.0%	97.0%	121.3	0.152
O=C(Nc1ccc(Cl)c(Cl)c1)c1ccc(Cn2cc(Cl)cn2)cc1	n	8	n	n	-11.7	n	111.5	n	105.3%	111.5%	109.3	n	KCNQ1 ephys val=n
Cc1cccc(OCC(=O)Nc2ccccc2N2CCCCC2)c1C	-8.4	9	n	n	n	n	102	n	88%	150%	110	n	KCNQ1 ephys val=n;KCNK9 inh conf=54%;Kir2-1 spec=34%;KCNK9 uninduced=42%
CCOc1ccc(CCNC(=O)CSc2nn(-c3ccc(C)c(Cl)c3)c(=S)s2)cc1OCC	n	n	n	n	n	n	x	x	x	x	x	x	KCNK9 inh conf=n;Kir2-1 spec=n;KCNK9 uninduced=n
O=C(CN1CCCc2ccccc21)Nc1cc(S(=O)(=O)N2CCCC2)ccc1Cl	x	x	x	x	n	x	x	x	x	x	x	x
CCN(CC(=O)Nc1ccccc1C(F)(F)F)C(=O)c1cc(-c2ccccc2)nn1-c1ccccc1	n	n	n	n	n	n	x	x	x	x	x	x
Cc1ccc(CN2CCN(/N=C\C=C\c3ccccc3)CC2)cc1	n	n	n	n	n	n	x	x	x	x	x	x	KCNK9 inh conf=n;Kir2-1 spec=n;KCNK9 uninduced=n
O=C(c1cccc(C(F)(F)F)c1)C1CCCN(Cc2cccn2-c2ncccn2)C1 (stereo not drawn)	n	n	n	n	n	n	x	x	x	x	x	x	KCNK9 inh conf=n;Kir2-1 spec=n;KCNK9 uninduced=n
COc1ccc(Nc2nc(-c3cccc(OC)c3O)nc3ccccc23)cc1	n	7	n	n	-9.92	n	167.5	0.303	116.0%	+	133.0	0.146
CC(C)c1ccc(C2c3[nH]c4ccccc4c3C[C@H]3C(=O)N(c4ccccc4C(=O)N4CCC[C@H]4C(=O)O)C(=O)N23)cc1 (stereo partly drawn)	n	n	n	n	n	n	x	x	x	x	x	x
COc1cc(C)ccc1NC(=O)Cc1csc(NC(=O)Nc2ccccc2OC)n1	-8.8	17	n	n	-13	n	115	n	121%	172%	133	n	KCNQ1 ephys val=n;KCNK9 inh conf=28%;Kir2-1 spec=n;KCNK9 uninduced=24%
SMILES	KCNK9 inh	KCNQ1 inh	hERG rescue	KCNQ1 pot	KCNK3 block	Kir21 block	KCNQ1 inh valid	CHO Tl flux	KCNQ2 spec	KCNQ1-KCNE1 inh	KCNK3 inh conf	KCNK3 noninduced	others
CCCN1C(=O)/C(=C\C=C2/C=CN(CC)c3ccccc32)SC1=S	n	n	n	n	n	n	x	x	x	x	x	x
Cc1ccc(C)c(S(=O)(=O)NCCOC(=O)Nc2sc(=S)n(C)c2C)c1	n	n	n	n	n	n	x	x	x	x	x	x
CCOc1ccc(NC(=O)c2cn(-c3ccc(OCC)cc3)c(=O)c3cc(OC)c(OC)cc23)cc1	n	n	n	n	n	n	x	x	x	x	x	x
CN(CC(=O)NCc1ccco1)C(=O)C1CC(=O)N(c2ccc3c(c2)OCCO3)C1 (stereo not drawn)	x	x	x	x	n	x	x	x	x	x	x	x
COc1cccc(CCNC(=O)c2cc(COc3c(F)cccc3F)on2)c1	n	n	n	n	n	n	x	x	x	x	x	x	KCNK9 inh conf=n;Kir2-1 spec=n;KCNK9 uninduced=n
Cc1cccc(C)c1NC(=O)c1cccc2c1C(=O)N(C1CCCCC1)C2	-19	6	n	n	-15	n	74	n	105%	129%	126	0.15	KCNK9 inh conf=52%;Kir2-1 spec=n;KCNK9 uninduced=36%
Cc1ccc(S(=O)(=O)/N=C2/NC(=O)/C(=C/c3ccccc3)S2)cc1	n	n	n	n	n	n	x	x	x	x	x	x	KCNK9 inh conf=n;Kir2-1 spec=n;KCNK9 uninduced=n
